Reference: article PMC5480311 (ACS infectious diseases, 2016)

How the values were obtained:
UL44−P54 interaction = UL44−P54 interaction (Human cytomegalovirus, UniProt P16790); assay: FP assay of UL44−P54 interaction; assay type: binding; conditions: IC50, inhibition of P54−UL44 interaction, incubation time 20 min or beyond
Summary of the method: (§1)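 Fluorescence polarization assays of each protein–peptide pair: UL44–P54 (GST-fused UL44ΔC290 with fluorescently labelled P54), UL42–P30 and PCNA–p21. Test compound was pre-incubated for set times, up to 60 min, before FP was read. Normalized mP relative to the no-inhibitor control was plotted against compound concentration. Error bars are standard errors of the mean.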

UL42−P30 interaction = UL42−P30 interaction (Human herpesvirus 1, UniProt P10226); assay: FP assay of UL42−P30 interaction; assay type: binding, herpes simplex virus-1
Summary of the method: as §1

PCNA−P21 interaction = PCNA−P21 interaction (Homo sapiens, UniProt P12004); assay: FP assay of PCNA−P21 interaction; assay type: binding; conditions: incubation up to 60 min, not meaningfully changed
Summary of the method: as §1

[1] = target: UL44 binding to full-length UL54 (Human cytomegalovirus, UniProt P16790); assay: UL54−UL44 interaction assay by biolayer interferometry
Summary of the method: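 Biolayer interferometry measured UL44 binding to full-length UL54 in the presence of test compound. Signal is given relative to binding without compound, and error bars are standard errors of the mean.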

UL54/UL44 DNA polymerase = UL54/UL44 DNA polymerase (Human cytomegalovirus, UniProt P16790); assay: Long-chain DNA synthesis by UL54−UL44; assay type: biochemical
Summary of the method: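 UL54 with UL44 was used to make long-chain DNA products, and their formation was followed across a dose series of test compound, with product lanes compared. Signal is expressed relative to the no-compound reaction, and error bars are standard errors of the mean.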

UL54 = UL54 (Human cytomegalovirus, UniProt P08546); assay: DNA synthesis by UL54 alone, filter binding assay; assay type: biochemical
Summary of the method: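 Basal DNA synthesis by UL54 alone, without UL44, was measured by filter-binding assay across test compound concentrations. Signal is given relative to no compound, and error bars are standard errors of the mean.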

[2] = target: UL44 K60A−P54 interaction (Human cytomegalovirus, UniProt P16790, K60A); assay: FP assay of mutant UL44 K60A−P54 interaction; assay type: binding; conditions: read-out: inhibition of UL44 K60A−P54 interaction

Sequence of PCNA−P21 interaction (P12004 whole entry): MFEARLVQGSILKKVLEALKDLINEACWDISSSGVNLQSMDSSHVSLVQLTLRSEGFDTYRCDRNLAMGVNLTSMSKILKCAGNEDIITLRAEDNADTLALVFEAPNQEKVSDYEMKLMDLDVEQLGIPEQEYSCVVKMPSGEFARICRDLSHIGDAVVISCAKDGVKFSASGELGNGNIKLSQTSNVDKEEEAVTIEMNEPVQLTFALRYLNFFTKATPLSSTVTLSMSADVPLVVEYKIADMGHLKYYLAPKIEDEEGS

**Q.** How did the IC50 (UL44−P54 interaction) turn out when CSc1scc2c1C(=O)C(=CN(C)C)CC2 [SGM8] was run?
**A.** 2 µM

**Q.** What about the IC50 (UL42−P30 interaction) of the same compound?
**A.** ~20 µM

**Q.** And the “change of inhibition of P30−UL42 interaction on longer incubation” value (UL42−P30 interaction; incubation time extended to 60 min)?
**A.** only slightly increased

**Q.** And the “inhibition of P21−PCNA interaction” value (PCNA−P21 interaction)?
**A.** very weak inhibition

**Q.** What about the IC50 [1] of the same compound?
**A.** 4.5 µM

**Q.** What about the IC50 (UL54/UL44 DNA polymerase) of the same compound?
**A.** 3.2 µM

**Q.** What about the IC50 (UL54) of the same compound?
**A.** > 100 µM

**Q.** And the inhibition at 20 µM [2]?
**A.** < 50%
